# Results gathered from unrelated publications.
# Lines come from different studies, so protocols differ.
# Effect on: enzyme activity
# Action: inhibitor
# gag-pol reverse transcriptase: Gag-Pol polyprotein, reverse transcriptase (gag-pol, Human immunodeficiency virus type 1 group M subtype B, UniProt P04585)
# gag-pol protease: Gag-Pol polyprotein, protease (gag-pol, Human immunodeficiency virus type 1 group M subtype B, UniProt P04585)
SMILES,target,method,measurement,result
C=CCn1cc(C#N)c2cc(C#N)cnc21,gag-pol reverse transcriptase,FRET,IC50,> 100000 nM
O=C1c2c(O)ccc(O)c2C(=O)c2c(NCCNCCO)ccc(NCCNCCO)c21,gag-pol reverse transcriptase,,IC50,6300 nM
C[C@H](Cn1cnc2c(N)ncnc21)OCP(=O)(O)O,gag-pol reverse transcriptase,,IC50,950 nM
COc1ccc(S(=O)(=O)N(CC(C)C)C[C@@H](O)[C@@H]2Cc3ccc(cc3)OCC=CCCc3c(O)cccc3C(=O)N2)cc1,gag-pol protease,,Ki,0.2 nM
CC(C)C[C@H]1C(OC(C)(C)C)=CC(=O)N1[C@H]1CCN(C2=CC(=O)NC2Cc2ccccc2)C1 (stereo partly shown),gag-pol protease,fluorescence,IC50,516000 nM
CC(=O)c1cc2c(-c3ccc(N(C)C)cc3)c3c(nc2[nH]1)-c1ccccc1C3=O,gag-pol reverse transcriptase,FRET,IC50,> 10000 nM
Oc1cc2c(cc1O)C(c1ccccc1)CNCC2 (racemic),"Gag-Pol polyprotein, integrase (gag-pol, Human immunodeficiency virus type 1 group M subtype B, UniProt P04585)",,IC50,> 25000 nM
CC[C@H](C)[C@H]1C(OC(C)(C)C)=CC(=O)N1[C@H]1CCN(C2=CC(=O)N([C@H]3CCN(C4=CC(=O)N[C@H]4CC(C)C)C3)[C@H]2C)C1,gag-pol protease,fluorescence,IC50,111000 nM
COc1ccc(S(=O)(=O)N(CC(C)C)C[C@@H](O)[C@H](Cc2ccccc2)NC(=O)OC2CO[C@H]3OCC(F)(F)[C@@H]23)cc1 (stereo partly shown),gag-pol protease,,Ki,0.022 nM
C=CCCCCOc1ccc(C[C@H](NC(=O)c2cccc(O)c2CCC=C)[C@H](O)CN(CC(C)C)S(=O)(=O)c2ccc(OC)cc2)cc1,gag-pol protease,,Ki,30 nM
CC(C)CN(C[C@@H](O)[C@H](Cc1ccccc1)NC(=O)O[C@H]1CCO[C@H]2OCC[C@H]21)S(=O)(=O)c1ccc(B(O)O)cc1,gag-pol protease,,Ki,0.0021 nM
C=CCCOc1ccc(C[C@H](NC(=O)c2cccc(O)c2CCC=C)[C@H](O)CN(CC(C)C)S(=O)(=O)c2ccc(OC)cc2)cc1,gag-pol protease,,Ki,7 nM
N#Cc1cn(Cc2ccccc2)c2ncc(Br)cc12,gag-pol reverse transcriptase,FRET,IC50,> 100000 nM
